ChEMBL document CHEMBL1153628, “HCV NS5B polymerase inhibitors 2: Synthesis and in vitro activity of (1,1-dioxo-2H-[1,2,4]benzothiadiazin-3-yl) azolo[1,5-a]pyridine and azolo[1,5-a]pyrimidine derivatives” (Bioorg Med Chem Lett, 2009)

Legend:
[1] = Inhibition of HCV isolate HC-J4 NS5B deltaC21 polymerase; design: species or system Hepatitis C virus isolate HC-J4
How it was run: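 Inhibitor was preincubated 5 min, then 250 nM 5′-biotin-rU₁₂ primer, poly-rA template, UTP and ³H-UTP were added (5% DMSO). After 2 h, SPA beads/EDTA stop, then CsCl for 1 h, then scintillation count. IC50 by 4-parameter logistic fit.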

[2] = Cytotoxicity against human HuH7 cells; format: cell-based, Huh-7
How it was run: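 Huh-7 cells stably carrying luc/neo ET replicon, grown in DMEM with 10% fetal calf serum, seeded at 5 × 10³ cells/well. DMSO serial dilutions were added ~24 h after plating (final DMSO 1%), with exposure for 46–50 h. Luminescence vs log concentration was fitted to a 4-parameter logistic to give EC50 and CC50.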

Hepatitis C virus = assay: Antiviral activity against HCV 1b infected in human Huh7 cells after 46-50 hrs by luc/neo ET replicon assay; details: genotype 1b, Huh-7, 46-50 h

| SMILES | IC50 [1] [nM] | CC50 [2] [µM] | EC50 (Hepatitis C virus) [nM] |
| --- | --- | --- | --- |
| CC(C)CC[C@@]1(C)C(=O)C(C2=NS(=O)(=O)c3cc(NS(C)(=O)=O)ccc3N2)=C(O)c2cccn21 | < 5 | 19.5 | 150 |
| CC(C)CC[C@]1(C)C(=O)C(C2=NS(=O)(=O)c3cc(NS(C)(=O)=O)ccc3N2)=C(O)c2cccn21 | 150 | 170 | 4900 |
| CC(C)CCC1(C)C(=O)C(C2=NS(=O)(=O)c3cc(NS(C)(=O)=O)ccc3N2)=C(O)c2ccnn21 (centres undefined) | < 5 | > 100 | 1100 |
| CS(=O)(=O)Nc1ccc2c(c1)S(=O)(=O)N=C(c1c(O)n3nccc3n(Cc3ccccc3)c1=O)N2 | < 5 | > 100 | 4000 |
| CC(C)CCn1c(=O)c(C2=NS(=O)(=O)c3cc(NS(C)(=O)=O)ccc3N2)c(O)n2nccc12 | < 5 | > 100 | 550 |
| Cc1cc2n(CCC(C)C)c(=O)c(C3=NS(=O)(=O)c4cc(NS(C)(=O)=O)ccc4N3)c(O)n2n1 | < 5 | > 100 | 1700 |
| CC(C)CCn1c(=O)c(C2=NS(=O)(=O)c3cc(NS(C)(=O)=O)ccc3N2)c(O)n2ccnc12 | < 5 | > 1 | 550 |
| CC(C)CCC1(C)C(=O)C(C2=NS(=O)(=O)c3cc(NS(C)(=O)=O)ccc3N2)=C(O)c2cncn21 (centres undefined) | < 5 | > 100 | 6600 |
| CC(C)CCC1(C)C(=O)C(C2=NS(=O)(=O)c3cc(NS(C)(=O)=O)ccc3N2)=C(O)c2cccn21 (centres undefined) | < 5 | > 100 | 230 |
| CS(=O)(=O)Nc1ccc2c(c1)S(=O)(=O)N=C(c1c(O)n3nccc3n(Cc3ccc(F)cc3)c1=O)N2 | < 5 | > 100 | 12000 |
| CS(=O)(=O)Nc1ccc2c(c1)S(=O)(=O)N=C(c1c(O)n3nccc3n(CCc3ccc(F)cc3)c1=O)N2 | 18 | > 100 | > 100000 |
| CC(C)CCn1c(=O)c(C2=NS(=O)(=O)c3cc(NS(C)(=O)=O)ccc3N2)c(O)n2ncnc12 | < 5 | > 100 | 6700 |
| CC(C)CCn1c(=O)c(C2=NS(=O)(=O)c3cc(NS(C)(=O)=O)ccc3N2)c(O)n2nc(C3CC3)cc12 | 9 | > 100 | > 20000 |
